Tests used:
[1] = target: T1, Adenosine receptor A2b (Homo sapiens) (UniProt P29275); test: Displacement of [3H]DPCPX from human adenosine A2B receptor expressed in HEK293 cells at 1 uM; type: cell-based
T1 sequence (whole entry): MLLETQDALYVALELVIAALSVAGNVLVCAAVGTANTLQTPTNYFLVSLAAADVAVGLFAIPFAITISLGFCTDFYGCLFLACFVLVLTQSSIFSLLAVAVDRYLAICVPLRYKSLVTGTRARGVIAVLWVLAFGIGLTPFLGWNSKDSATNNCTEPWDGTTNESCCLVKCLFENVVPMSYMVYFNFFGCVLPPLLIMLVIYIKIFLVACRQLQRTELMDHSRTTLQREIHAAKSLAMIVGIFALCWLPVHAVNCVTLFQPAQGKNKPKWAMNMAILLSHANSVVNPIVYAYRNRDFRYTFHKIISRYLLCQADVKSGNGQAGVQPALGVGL
Procedure, shortened: (§1)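 Single concentration of 1 µM tested for displacement of specific radioligand binding, given as percentage displacement. Rat A1 in rat cortex membranes with [3H]DPCPX; human A2B in HEK-293 cells with [3H]DPCPX; human A2A in HeLa cells with [3H]ZM241385; human A3 in HeLa cells with [3H]NECA.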

[2] = target: Adenosine receptor A2a (Homo sapiens, UniProt P29274); test: Displacement of [3H]ZM241385 from human adenosine A2A receptor expressed in HeLa cells at 1 uM by microplate beta scintillation counting; type: cell-based; procedure, shortened: as §1
Adenosine receptor A2a, sequence (P29274 whole entry): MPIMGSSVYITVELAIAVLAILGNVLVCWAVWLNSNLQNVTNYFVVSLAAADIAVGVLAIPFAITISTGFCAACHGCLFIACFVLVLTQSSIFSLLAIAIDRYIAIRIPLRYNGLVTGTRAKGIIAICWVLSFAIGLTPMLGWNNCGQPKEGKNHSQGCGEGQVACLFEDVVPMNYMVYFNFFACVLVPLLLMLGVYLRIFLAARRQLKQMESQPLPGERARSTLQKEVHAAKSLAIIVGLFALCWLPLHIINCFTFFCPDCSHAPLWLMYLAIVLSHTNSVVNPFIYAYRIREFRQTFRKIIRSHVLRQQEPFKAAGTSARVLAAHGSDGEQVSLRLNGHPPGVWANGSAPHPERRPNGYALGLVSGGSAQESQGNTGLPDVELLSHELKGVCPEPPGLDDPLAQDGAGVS

[3] = target: T2, Adenosine receptor A1 (Rattus norvegicus) (UniProt P25099); test: Displacement of [3H]DPCPX form adenosine A1 receptor in rat cortex membrane at 1 uM; type: cell membranes; procedure, shortened: as §1
T2 sequence (whole entry): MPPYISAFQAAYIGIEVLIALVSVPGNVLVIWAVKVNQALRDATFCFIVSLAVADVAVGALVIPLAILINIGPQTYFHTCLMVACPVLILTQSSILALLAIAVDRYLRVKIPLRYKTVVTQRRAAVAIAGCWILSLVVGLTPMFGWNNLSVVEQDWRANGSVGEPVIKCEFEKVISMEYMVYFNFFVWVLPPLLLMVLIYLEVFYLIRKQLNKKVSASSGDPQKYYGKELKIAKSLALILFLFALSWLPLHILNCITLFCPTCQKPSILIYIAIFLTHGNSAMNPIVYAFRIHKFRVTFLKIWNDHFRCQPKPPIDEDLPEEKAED

[4] = target: T3, Adenosine receptor A3 (Homo sapiens) (UniProt P0DMS8); test: Displacement of [3H]NECA from human recombinant adenosine A3 receptor expressed in HeLa cells at 1 uM; type: cell-based; procedure, shortened: as §1
T3 sequence (whole entry): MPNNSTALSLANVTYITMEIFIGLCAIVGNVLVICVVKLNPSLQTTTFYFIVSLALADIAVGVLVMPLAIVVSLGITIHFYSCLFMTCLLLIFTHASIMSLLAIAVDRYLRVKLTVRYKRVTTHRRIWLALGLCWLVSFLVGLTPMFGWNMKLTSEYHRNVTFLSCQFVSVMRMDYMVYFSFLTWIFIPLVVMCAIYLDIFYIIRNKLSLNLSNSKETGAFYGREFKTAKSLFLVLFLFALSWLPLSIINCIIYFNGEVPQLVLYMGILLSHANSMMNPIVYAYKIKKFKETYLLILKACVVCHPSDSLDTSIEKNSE

Activity [1]: 59%
Activity [2]: 6%
Activity [3]: 14%
Activity [4]: 7%
SMILES: O=c1c2[nH]c(Cc3c(F)cccc3F)nc2n(Cc2ccco2)c(=O)n1CC1CC1

— ChEMBL document CHEMBL1152551, “Synthesis and pharmacological evaluation of novel 1- and 8-substituted-3-furfuryl xanthines as adenosine receptor antagonists” (Bioorg Med Chem, 2009)
